Here are results for five compounds from ChEMBL document CHEMBL1121782, “New monofunctional reagents for DNA as possible agents for the photochemotherapy of psoriasis: derivatives of 4,5'-dimethylangelicin” (J Med Chem, 1981).

The nature of series [1]: Specific radioactivity of the compound. In kind it is ADME.
A short description of series [2]: Water solubility of the compound. In kind it is ADME. The note with it: for S: buffer; for solubility: water, read-out: S.
For the next series, the system named is Nucleic Acid. Briefly: The compound was tested for its ability to bind to calf thymus DNA. In kind it is nucleic-acid assay. The conditions noted are these: Bos taurus. A digest of the protocol: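 Calf thymus DNA (hypochromicity over 40%) in water with 1.5 × 10-2 M NaCl and 1 × 10^-3 M EDTA, no irradiation. Ground-state binding by equilibrium dialysis or fluorimetric titration. r (ligand bound per nucleotide) and c (free ligand, mol/L) plotted per Scatchard. Intrinsic constant K and site size n fitted iteratively to McGhee–von Hippel by least squares until both changed by less than 1%.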

The species entered for series [3] is Mus musculus. Briefly: compound was evaluated for its ability to inhibit DNA synthesis in Ehrlich ascites tumor cells by irradiation (365 nM). In kind it is functional. A digest of the protocol: (§1)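 Ehrlich ascites tumor cells in Hank's solution (2 × 10^7 cells/mL) irradiated on ice with 1.9 × 10^-5 M compound, Philips HPW 125 lamp at 20 cm (2.02 × 10^16 quanta/s incident). 2 × 10^6 cells then pulsed 15 min at 37 °C with 1 μCi [3H]thymidine (DNA) or [3H]uridine (RNA). Acid-insoluble counts taken as % of untreated cells. D50 is the UV-A dose giving 50% inhibition. Each dose run at least in duplicate.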

Series [4] is filed under the species Mus musculus. The series can be described thus: Compound was evaluated for its ability to inhibit RNA synthesis in Ehrlich ascites tumor cells by irradiation (365 nM),. In kind it is functional. The procedure, abridged:
as §1

The species named for series [5] is Mus musculus. Briefly: Compound was evaluated for its ability to inhibit DNA synthesis in Ehrlich ascites tumor cells by irradiation (365 nM). In kind it is functional. A digest of the protocol:
(§2)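 Ehrlich ascites tumour cells in Hank's solution (2 × 10^7 cells/mL) irradiated on ice with UV-A (Philips HPW 125, 20 cm; 2.02 × 10^16 quanta/s on whole sample) with 1.9 × 10^-5 M compound. Then 2 × 10^6 cells incubated 15 min at 37 °C with 1 μCi [3H]thymidine (DNA) or [3H]uridine (RNA). TCA-insoluble counts as % of untreated; D50 = UV dose giving 50% inhibition; doses ≥duplicate.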

For series [6], the species on record is Mus musculus. The series can be described thus: Compound was evaluated for its ability to inhibit RNA synthesis in Ehrlich ascites tumor cells by irradiation (365 nM). In kind it is functional. The procedure, abridged:
as §2

≈ marks a conversion by molar mass, not a printed value. Where only a bound is given, the exact number is not on record here.

Regarding `Cc1cc2c(ccc3c(C)cc(=O)oc32)o1`, the Specific radioactivity in series [1] worked out at 5.11 Ci/M. Further, the S in series [2] came to 3.7e-05 M l-1. For the same compound, the solubility in series [2] worked out at 8 µg/mL (≈ 37.3 µM). Moreover, the K with Nucleic Acid is 1400. The D50 was determined as 10.8 quanta*10e-18 in the series filed under Mus musculus [3] and 13.5 quanta*10e-18 in the series filed under Mus musculus [4].

As for `Cc1oc2ccc3c(C)cc(=O)oc3c2c1CN.Cl`, in series [1], the Specific radioactivity stood at 0.13 Ci/M. In addition, in series [2], the S was over 0.004 M l-1 and the solubility is over 1000 µg/mL. The K with Nucleic Acid worked out at 16300. In the series listed under Mus musculus [3], the D50 is on record as 100 quanta*10e-18. In the series filed under Mus musculus [4], this compound gave a D50 of 100 quanta*10e-18.

As for `COCc1c(C)oc2ccc3c(C)cc(=O)oc3c12`, in series [1], the Specific radioactivity is given as 0.21 Ci/M. In series [2], the S worked out at 0.000056 M l-1 and the solubility turned out to be 15.3 µg/mL (≈ 59.2 µM). In addition, in the series with Nucleic Acid, the K is 700. Further, in the series filed under Mus musculus [3], the D50 stood at 22.7 quanta*10e-18. Further, in the series listed under Mus musculus [4], the D50 was 13.8 quanta*10e-18.

As to `O=c1ccc2ccc3occc3c2o1` [ANGELICIN], the Specific radioactivity in series [1] is on record as 1.59 Ci/M. Moreover, the D50 in the series filed under Mus musculus [5] was 25 quanta*10e-18; in the series filed under Mus musculus [6], 23.3 quanta*10e-18.

As for `Cc1oc2ccc3c(C)cc(=O)oc3c2c1CO`, in series [1], the Specific radioactivity was determined as 0.13 Ci/M. The S in series [2] came to 0.00007 M l-1. The solubility in series [2] stood at 17.1 µg/mL (≈ 70 µM). Moreover, the K in the series on Nucleic Acid stood at 1250. Also, the D50 in the series filed under Mus musculus [3] came out at 9.2 quanta*10e-18; in the series listed under Mus musculus [4] it was 13.8 quanta*10e-18.
